Experimental data as given in paper PMC3068223 (Biochemistry, 2011).

Experiments:
Format in all cases: biochemical
[1] = biological target: T1, rat MAO A (Rattus norvegicus, UniProt P21396); experiment: Inhibition of recombinant rat MAO A in P. pastoris mitochondria; settings: intact yeast mitochondria
T1 sequence (P21396 1-526): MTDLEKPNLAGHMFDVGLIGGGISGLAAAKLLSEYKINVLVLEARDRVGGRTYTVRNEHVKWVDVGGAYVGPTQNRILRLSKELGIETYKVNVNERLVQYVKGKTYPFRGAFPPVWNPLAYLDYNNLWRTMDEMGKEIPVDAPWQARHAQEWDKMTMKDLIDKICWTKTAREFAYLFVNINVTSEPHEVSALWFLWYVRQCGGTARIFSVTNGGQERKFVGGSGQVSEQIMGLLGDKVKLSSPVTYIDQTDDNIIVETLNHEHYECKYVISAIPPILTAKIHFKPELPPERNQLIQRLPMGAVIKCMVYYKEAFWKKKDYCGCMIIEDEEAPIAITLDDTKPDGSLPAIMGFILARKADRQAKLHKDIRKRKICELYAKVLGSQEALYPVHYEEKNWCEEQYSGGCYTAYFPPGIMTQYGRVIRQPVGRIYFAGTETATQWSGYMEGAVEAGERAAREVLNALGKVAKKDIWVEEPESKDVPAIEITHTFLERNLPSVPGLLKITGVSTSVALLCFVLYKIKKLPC

[2] = biological target: T2, purified rat MAO A (Rattus norvegicus, UniProt P21396); experiment: Rate of inactivation of purified rat MAO A; settings: apparent pseudo-first order, 1 mM inhibitor, room temperature
T2 sequence (P21396 1-526): T1 sequence (P21396 1-526)
How it was run: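 Recombinant rat MAO A was purified from Pichia pastoris KM71, with d-amphetamine removed before kinetics. The enzyme was incubated with 1 mM test compound at room temperature, with an uninhibited control. Activity loss over time was measured spectrophotometrically with kynuramine in 50 mM potassium phosphate, pH 7.5, 0.5% reduced Triton X-100, at 25°C. Pseudo-first-order rate constants came from exponential decay fits.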

[3] = biological target: T3, rat MAO B (Rattus norvegicus, UniProt P19643); experiment: Inhibition of recombinant rat MAO B in P. pastoris mitochondria; settings: intact yeast mitochondria
T3 sequence (P19643 1-520): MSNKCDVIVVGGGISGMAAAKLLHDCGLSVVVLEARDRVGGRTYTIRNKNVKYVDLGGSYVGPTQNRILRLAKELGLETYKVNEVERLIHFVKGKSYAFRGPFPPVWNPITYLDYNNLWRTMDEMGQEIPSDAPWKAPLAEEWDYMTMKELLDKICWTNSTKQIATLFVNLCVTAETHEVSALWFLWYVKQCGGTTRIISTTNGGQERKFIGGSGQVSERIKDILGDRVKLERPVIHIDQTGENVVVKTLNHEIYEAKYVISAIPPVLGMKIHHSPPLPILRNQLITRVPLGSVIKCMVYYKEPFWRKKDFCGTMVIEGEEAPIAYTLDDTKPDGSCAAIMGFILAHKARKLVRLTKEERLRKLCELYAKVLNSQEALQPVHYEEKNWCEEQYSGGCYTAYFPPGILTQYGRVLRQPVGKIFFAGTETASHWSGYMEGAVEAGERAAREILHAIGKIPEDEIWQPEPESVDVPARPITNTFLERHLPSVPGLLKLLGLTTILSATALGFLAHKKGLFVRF

[4] = biological target: T4, MOM-bound rat MAO A (Rattus norvegicus, UniProt P21396); experiment: Rate of inactivation of MOM-bound recombinant rat MAO A; settings: apparent pseudo-first order, 1 mM inhibitor, room temperature
T4 sequence (P21396 1-526): T1 sequence (P21396 1-526)
How it was run: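 Outer-membrane-bound rat MAO A came from Pichia pastoris KM71 mitochondria, isolated by osmotic shock, sonication and sucrose gradient. Membranes were incubated with 1 mM test compound at room temperature, with an uninhibited control. Remaining activity over time was followed spectrophotometrically at 25°C. Apparent pseudo-first-order rate constants were obtained from exponential fits of activity decay.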

[5] = biological target: T5, MOM-bound rat MAO B (Rattus norvegicus, UniProt P19643); experiment: Rate of inactivation of MOM-bound recombinant rat MAO B; settings: apparent pseudo-first order, 1 mM inhibitor, room temperature
T5 sequence (P19643 1-520): T3 sequence (P19643 1-520)

[6] = biological target: T6, purified rat MAO B (Rattus norvegicus, UniProt P19643); experiment: Rate of inactivation of purified rat MAO B; settings: apparent pseudo-first order, 1 mM inhibitor, room temperature
T6 sequence (P19643 1-520): T3 sequence (P19643 1-520)

[7] = biological target: T4, MOM-bound rat MAO A; experiment: Protease treatment of yeast recombinant MOM-bound rat MAO A; settings: protease:protein 1:5 (w/w), room temperature
How it was run: (§1)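 Rat MAO A or MAO B was expressed in Pichia pastoris KM71. Outer membranes were isolated by osmotic shock, mild sonication and a 30–55% sucrose gradient. Membranes were incubated at room temperature with trypsin or β-chymotrypsin at a 1:5 (w/w) protease:protein ratio. Timed samples were quenched with 1 mM PMSF (final). Residual activity was measured spectrophotometrically as product formation at 25°C.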

[8] = biological target: T7, MAO A (Rattus norvegicus, UniProt P21396); experiment: Protease treatment of rat liver mitochondria, MAO A activity; settings: protease:protein 1:5 (w/w), room temperature
T7 sequence (P21396 1-526): T1 sequence (P21396 1-526)
How it was run: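 Rat liver mitochondria were isolated from a perfused Sprague-Dawley rat liver and purified on 30% Percoll. They were incubated at room temperature with trypsin at a 1:5 (w/w) protease:protein ratio. Samples taken over time were quenched with 1 mM PMSF (final). MAO A activity was measured polarographically as O2 uptake with serotonin in 50 mM potassium phosphate, pH 7.5, at 25°C.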

[9] = biological target: T5, MOM-bound rat MAO B; experiment: Protease treatment of yeast recombinant MOM-bound rat MAO B; settings: protease:protein 1:5 (w/w), room temperature
How it was run: as §1

Compound | inhibition of rat MAO A in intact mitochondria [1] | k (inactivation) MAO A (Purified) [2] [s⁻¹] | inhibition of rat MAO B in intact mitochondria [3] | k (inactivation) MAO A (MOM) [4] [s⁻¹] | k (inactivation) MAO B (MOM) [5] | k (inactivation) MAO B (Purified) [6] | inactivation of yeast recombinant MOM-bound rat MAO A by protease [7] | MAO A activity lost [8] [%] | inactivation of yeast recombinant MOM-bound rat MAO B by protease [9]
C#CCN(C)Cc1ccccc1 [Pargyline, pargyline] | functions as an inhibitor with either enzyme | 9.4 ± 1.1 | functions as an inhibitor with either enzyme | 44.8 ± 6.2 | too fast to measure | too fast to measure |  |  | 
trypsin |  |  |  |  |  |  | sensitive to trypsin | > 90 | no observable inactivation
